Experimental data gathered from unrelated publications.
Protocols differ between the studies behind these lines.
Target: Ephrin type-B receptor 1 (EPHB1, Homo sapiens, UniProt P54762)
Sequence (P54762 18-984, as in one of the studies): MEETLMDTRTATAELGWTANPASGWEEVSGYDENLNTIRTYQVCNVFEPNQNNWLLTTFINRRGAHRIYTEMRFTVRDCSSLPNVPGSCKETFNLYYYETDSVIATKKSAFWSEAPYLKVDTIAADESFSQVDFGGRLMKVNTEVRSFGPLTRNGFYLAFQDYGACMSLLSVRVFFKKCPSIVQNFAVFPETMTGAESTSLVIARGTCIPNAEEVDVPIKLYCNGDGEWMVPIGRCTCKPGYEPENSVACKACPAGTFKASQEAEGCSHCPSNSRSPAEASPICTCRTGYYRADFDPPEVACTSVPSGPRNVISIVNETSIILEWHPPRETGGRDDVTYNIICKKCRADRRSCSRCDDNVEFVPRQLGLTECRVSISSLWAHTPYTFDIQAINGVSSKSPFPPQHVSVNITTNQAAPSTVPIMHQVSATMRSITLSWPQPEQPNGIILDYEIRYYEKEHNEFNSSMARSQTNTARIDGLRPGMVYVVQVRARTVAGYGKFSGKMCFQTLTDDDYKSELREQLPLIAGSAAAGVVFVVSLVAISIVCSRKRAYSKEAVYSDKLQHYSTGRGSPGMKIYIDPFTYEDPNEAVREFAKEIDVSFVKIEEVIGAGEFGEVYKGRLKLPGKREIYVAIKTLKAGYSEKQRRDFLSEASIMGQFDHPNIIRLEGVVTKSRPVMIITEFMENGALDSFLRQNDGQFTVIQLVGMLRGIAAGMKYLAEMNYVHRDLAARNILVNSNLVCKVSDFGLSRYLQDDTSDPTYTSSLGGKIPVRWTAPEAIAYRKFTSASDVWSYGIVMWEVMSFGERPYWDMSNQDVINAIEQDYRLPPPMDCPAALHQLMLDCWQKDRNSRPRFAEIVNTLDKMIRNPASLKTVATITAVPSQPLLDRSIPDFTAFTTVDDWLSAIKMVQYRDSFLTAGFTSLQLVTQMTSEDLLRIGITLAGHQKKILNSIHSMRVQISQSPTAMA

Structure (SMILES)	test	conditions	endpoint	result
O=c1[nH]c2ccccc2n1C1CCN(Cc2ccc(-c3[nH]c4cc5ncnc5cc4nc3-c3ccccc3)cc2)CC1	cell-free assay	0.5 µM	remaining signal	104%
Cn1cncc1[C@](O)(COc1ccc(C#N)cc1-c1ccc(OC(F)(F)F)cc1)c1ccc(C#N)cc1	cell-free assay, competition with immobilised ligand	1 µM	remaining binding	98%
Cc1nn(C)cc1-c1nc2c(N3CCN(Cc4ccc(Cl)cc4)CC3)c(Cl)cnc2[nH]1	binding, competition with immobilised ligand	1 µM	remaining binding	100%
Cn1cc(-c2cccc(N3CCc4c(sc5c4CC(C)(C)C5)C3=O)c2CO)cc(Nc2ccncn2)c1=O	enzyme activity, inhibitor	1 µM	inhibition	4%
N#CC1(c2ccccn2)CCN(Cc2cc(C(=O)O)c(=O)n3ccccc23)CC1	cell-free assay, competition with immobilised ligand	1 µM	remaining binding	100%
Cn1cc(-c2cc(F)cc(N3CCn4c(cc5c4CCCC5)C3=O)c2CO)cc(Nc2ccc(N3CCN(C4COC4)CC3)cn2)c1=O	enzyme activity, inhibitor	0.1 µM	inhibition	6%
Nc1ncc(-c2nc(N3CCOCC3)nc(N3CCOCC3)n2)c(C(F)F)n1	cell-free assay, competition with immobilised ligand	10 µM	remaining binding	98%
CC(C)(C)c1cc(C=C(C#N)C#N)cc(Br)c1O	enzyme activity, inhibitor	0.5 µM	remaining activity	114%
C#Cc1n[nH]c2c(-c3cn([C@@H](C)c4ccccc4)c(=O)[nH]c3=O)cc(F)cc12	enzyme activity, inhibitor	0.1 µM	inhibition	1.9%
COc1ncccc1-c1cnn2ccc(N3CCN(C(=O)OC(C)C)CC3)nc12	binding, competition with immobilised ligand	1 µM	remaining binding	100%
C#Cc1n[nH]c2c(-c3cn(C(C)c4ccccn4)c(=O)[nH]c3=O)cc(F)cc12 (stereo not drawn)	enzyme activity, inhibitor	1 µM	inhibition	4.9%
COc1cc(Nc2ncc(F)c(Nc3ccc4c(n3)NC(=O)C(C)(C)O4)n2)cc(OC)c1OC	binding, competition with immobilised ligand	10 µM	inhibition	96%
